Source: the array DNA melting data of Ke et al. (doi:10.1101/2024.01.08.574731)

Key:
[1] = folding enthalpy; higher = less favourable; fluorescence melt of hairpins on a sequencing array, two-state fit; conditions: sodium 0.088 M
In short: (§1)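 Melting temperature and folding enthalpy were obtained by bootstrapped two-state fitting. Fits used Cy3 fluorescence of library hairpins with annealed Cy3 and quencher oligos on a sequenced MiSeq flow cell, imaged in 50 mM Na-HEPES pH 8.0, 25 mM NaCl in 2.5 °C steps up to 60 °C and normalised to pre-quench Cy3 and control constructs. Four replicates were combined by inverse-variance weighting, and fitted temperatures were raised by 9.35 °C to match UV melts.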

[2] = melting temperature; fluorescence melt of hairpins on a sequencing array, two-state fit, raised by 9.35 °C to match UV melts; conditions: sodium 0.088 M
In short: as §1

| Sequence | folding enthalpy [1] [kcal/mol] | Tm [2] [°C] |
| --- | --- | --- |
| GAGGAGGGAAACCCCCTC ((((.((....)).)))) | -26 | 46.5 |
| GTCCAATCGAAAGATGAC (((..(((....)))))) | -13.9 | 29.1 |
| GGCACGTCGAAAGACGCC (((..(((....)))))) | -11 | 40.7 |
| AGCATGAAAATGCT (((((....))))) | -22.2 | 50 |
| GATCGAAGTATCGATC ((((((....)))))) | -31.7 | 50.9 |
| GCCAGCGGAAACGTTGGC ((((.((....)).)))) | -38.9 | 59.4 |
| GTAAACCCGAAAGGGTAC (((..(((....)))))) | -10.1 | 32.8 |
| GTATGAGCGAAAGCTTAC (((..(((....)))))) | -9.43 | 30.1 |
| GTCGACGAAAGTCTGGAC ((((((....)))..))) | -16.1 | 39.8 |
| GCGGTTGGAAACAACTGC ((.((((....)))).)) | -46.5 | 55.6 |
| GTGATCGAAAGATTACAC ((((((....)))..))) | -20 | 38.5 |
| GTGTGTGGAAACGCATAC ((.((.(....).)).)) | -22.9 | 36 |
| GACACAGGAAACCGTGTC (((((.(....).))))) | -41.1 | 48.4 |
| GATAGCGAAAGCTTATC ((((((....))).))) | -13.7 | 39 |
| GTTGTGCGAAAGCATAAC (((.(((....))).))) | -30.5 | 54 |
| CGGTTACGGAAACGTCCG (((..(((....)))))) | -23.3 | 36.1 |
| GACTCGCGAAAGCGGTC (((.(((....)))))) | -14.3 | 51.8 |
| GATTAGCCGAAAGGCATC (((..(((....)))))) | -7.43 | 28.5 |
| CGGTCCGGAAACGGCCCG (((.(((....))).))) | -29.4 | 55.1 |
| GCACGGCGAAAGCTGGGC ((.(.((....)).).)) | -31.5 | 67.5 |
| GGCACTGGAAACAGCGCC (((.(((....))).))) | -46.1 | 54 |
| GTGGCCCCGAAAGGGCAC (((..(((....)))))) | -15 | 57.5 |
| GATCTATACATAGATC ((((((....)))))) | -37.1 | 46.4 |
| GGATGAGGAAACTCATCC (((((((....))))))) | -43.5 | 63.1 |

| Sequence | folding enthalpy [1] [kcal/mol] | Tm [2] [°C] |
| --- | --- | --- |
| GACGGTGGAAACGTCGTC ((((..(....)..)))) | -31.6 | 54.8 |
| GCCTCCGAAAGGATGGGC ((((((....)))..))) | -41.9 | 50 |
| GATCCCCTTTGGGATC ((((((....)))))) | -33.9 | 61 |
| GATCGAATTATCGATC ((((((....)))))) | -38.2 | 50.7 |
| GCGGTCGAAAGACACGC ((((((....))).))) | -27.4 | 61.8 |
| GAGAACGAAAGTTTCTC ((((((....))).))) | -25.1 | 43.5 |
| GATCTAAACTTAGATC ((((((....)))))) | -37 | 42.2 |
| GATCATGCCGATGATC ((((((....)))))) | -40.8 | 49.5 |
| GATTAGCGAAAGCTCATC (((.(((....))).))) | -19.1 | 38.7 |
| TGAGGGAAACCTCA (((((....))))) | -20.9 | 42.2 |
| GATTTACGAAAGTACATC (((.(((....))).))) | -19.9 | 35.6 |
| GATCTGTGCTCAGATC ((((((....)))))) | -39 | 50.6 |
| GGCCGGGGAAACCCAGCC (((.(((....))).))) | -42.6 | 51.7 |
| GATCCGCCCACGGATC ((((((....)))))) | -43.6 | 59.5 |
| GCATATGGAAACATACGC ((.((((....)))).)) | -26.3 | 35.4 |
| GGACGCCGAAAGGCATCC (((.(((....))).))) | -22.6 | 52.6 |
| GCGGAAGAAATTCCGC ((((((....)))))) | -34.9 | 61.8 |
| GGGCTACGAAAGTACCCC (((.(((....))).))) | -17.5 | 49.4 |
| GCCGCCGGAAACGGCAGC ((.((((....)))).)) | -15.9 | 59.1 |
| GCGTGCGAAAGCATCGC ((((((....))).))) | -30.9 | 67.2 |
| GCGTTATCACGC ((((....)))) | -22.5 | 50.6 |
| GCTTCGCGAAAGCTAGGC ((.(.((....)).).)) | -17.3 | 35.2 |
| GGAGACTCGAAAGAGTCC (((..(((....)))))) | -10 | 45.4 |
| GATCCACAACTGGATC ((((((....)))))) | -34.5 | 47 |

| Sequence | folding enthalpy [1] [kcal/mol] | Tm [2] [°C] |
| --- | --- | --- |
| GGTCAGGAAACTGACC ((((((....)))))) | -44.5 | 59.9 |
| GGGAAACGAAAGTTACCC (((.(((....))).))) | -29.5 | 50.7 |
| GTTTCACGAAAGTGGAAC (((.(((....))).))) | -30.5 | 52.2 |
| GCTGATGGAAACATTAGC (((.(((....))).))) | -37.4 | 46.5 |
| GTTTCAGGAAACTGGAAC (((.(((....))).))) | -26.4 | 43.3 |
| GATCCGCAATCGGATC ((((((....)))))) | -35.1 | 56 |
| GATCTAGCGCTAGATC ((((((....)))))) | -45.9 | 53.6 |
| GATGACGGAAACGTTGTC ((..(((....)))..)) | -28.5 | 36.1 |
| GTCGCCGGAAACGGTGGC (.(.(((....))).).) | -25.5 | 52.2 |
| GATCAAGGGTTGATC ((((((...)))))) | -24 | 40.3 |
| GTTCTCCCGAAAGGGAAC (((..(((....)))))) | -9.91 | 30.6 |
| GATCTTTATTAAGATC ((((((....)))))) | -34.2 | 43.5 |
| GATCCTCCCAAGGATC ((((((....)))))) | -43.1 | 53.1 |
| GCGAGGCGAAAGCGTAGC ((.(.((....)).).)) | -15.4 | 51 |
| GCCTAGAAATAGGC (((((....))))) | -29.2 | 49.8 |
| GGCACCTCGAAAGAGGCC (((..(((....)))))) | -12.2 | 38.2 |
| GCGTCCCGAAAGGGCCGC (((.(((....))).))) | -23.7 | 64.8 |
| GTATCCGGAAACGGATGC (.(((((....))))).) | -28.3 | 53 |
| GCGATGCGAAAGCCTGGC ((.(.((....)).).)) | -11.5 | 29.1 |
| CGACTCGGAAACGATTCG (((.(((....))).))) | -41 | 42.5 |
| GCCAAGCGAAAGCACGGC (((..((....))..))) | -30.4 | 57.4 |
| GTCTAGGGAAACCCAGAC ((((.((....)).)))) | -30.1 | 40.9 |
| GACCCCGAAAGGGATGTC ((((((....)))..))) | -15.6 | 41.2 |
| GATCTGGATCCAGATC ((((((....)))))) | -55.9 | 54.1 |

| Sequence | folding enthalpy [1] [kcal/mol] | Tm [2] [°C] |
| --- | --- | --- |
| GCGAAAATTCGC ((((....)))) | -18.6 | 47.8 |
| GGTCTGAAAAGACC (((((....))))) | -31.1 | 61.7 |
| GTCGTTCGAAAGAAGAC (((.(((....)))))) | -21.2 | 35.6 |
| GTGGGTACGAAAGTACAC (((..(((....)))))) | -31.6 | 55 |
| GCAGAGCGAAAGCTGCGC ((..(((....)))..)) | -21 | 61.3 |
| GTCTCGGAAACGAGAC ((((((....)))))) | -44.5 | 64.8 |
| GTTGCTCCGAAAGGAAAC (((..(((....)))))) | -10 | 28.1 |
| GATTTAGGAAACTAAATC (((((((....))))))) | -42.9 | 48 |
| CGCGGAAAGATCCGCG ((((((....)))))) | -33.8 | 64.2 |
| CGATCCCGGAAACGGTCG (((..(((....)))))) | -19.9 | 30.7 |
| GATCCGAGGCGGATC ((((((...)))))) | -43.4 | 56.8 |
| GGCAAACGAAAGTTCGCC (((.(((....))).))) | -47.9 | 53.3 |
| GGGCCTGGAAACGGGCTC (.(((.(....).))).) | -24 | 50.2 |
| GCCAAGCGAAAGCTGTGC ((..(((....)))..)) | -17.4 | 46.4 |
| GCCATTGGAAACAATAGC ((.((((....)))).)) | -13.7 | 33.1 |
| GATCTAGTATAGATC ((((((...)))))) | -41.5 | 49.5 |
| GACTACGAAAGTACGTC ((((((....))).))) | -25.7 | 43.3 |
| GCGTCGCGAAAGCCTCGC (((..((....))..))) | -21.7 | 50.8 |
| GTCTTGCGAAAGCACGAC (((.(((....))).))) | -41.5 | 52.1 |
| TATCCGAAAGGATA (((((....))))) | -16.6 | 56.5 |
| GATCGGCTTCCGATC ((((((...)))))) | -44.9 | 56.1 |
